The source made the active and inactive calls.
Assays:
[1] = system: Nucleic Acid; assay: Inhibition of [3H]thymidine incorporation into proliferating L1210 cells.; assay type: functional, cell-based; conditions: Mus musculus
Summary of the method: (§1)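 Actively growing L1210 cells in culture were exposed to drug, which was first dissolved in Me2SO and diluted to 1% Me2SO final. Incorporation of [3H]thymidine into DNA or [3H]uridine into RNA was measured. ED50 is the drug concentration giving 50% inhibition.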

[2] = system: Mus musculus; assay: Antitumor activity against mice baering P388 leukemia (10e6 cells) implanted ip on day 0, after treatment with three ip doses (50 mg/kg) on day 5,9,13 when tumor became systemic.; assay type: functional
Summary of the method: (§2)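 Mice implanted ip with 10^6 P388 leukemia cells on day 0, then dosed ip either once on day 1 or on days 5, 9 and 13 once the tumour was systemic. Efficacy is T/C, the mean survival time of treated over control mice, expressed as %. T/C > 120% counts as active. The optimum dose is reported.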

[3] = Partition coefficient (log P) was the log of ratio of concentration in octanol / water partitioned concentration in phosphate buffer at pH 7.4.; assay type: physicochemical
[4] = system: Nucleic Acid; assay: Inhibition of [3H]uridine incorporation into proliferating L1210 cells.; assay type: functional, cell-based; conditions: Mus musculus; summary of the method: as §1
[5] = system: Calf thymus DNA; assay: Change in thermal denaturation temperature of calf thymus DNA; assay type: nucleic-acid assay; conditions: Bos taurus
Summary of the method: (§3)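 Calf thymus DNA with drug at 5.2 X 10^-6 M in 0.01 M phosphate buffer pH 7 containing EDTA and 5% Me2SO. ΔTm is the thermal denaturation temperature of the DNA–drug complex minus that of DNA alone. Values <1 count as insignificant binding.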

[6] = system: Mus musculus; assay: Antitumor activity against mice baering P388 leukemia (10e6 cells) implanted ip on day 0, after treatment with single ip dose 0.25 mg/kg on day 1.; assay type: functional; conditions: route intraperitoneal; summary of the method: as §2
[7] = system: Calf thymus DNA; assay: (§4) Effect on thermal denaturation temperature (delta Tm) of helical DNA; assay type: nucleic-acid assay; conditions: Bos taurus
Summary of the method: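 ΔTm was taken as the Tm of the drug–calf thymus DNA complex minus the Tm of DNA alone. Drug was at 5.2 × 10^-6 M in 0.01 M phosphate buffer (pH 7) containing EDTA and 5% Me2SO. Values below 1 were considered insignificant binding.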

[8] = system: Mus musculus; assay: Antitumor activity (treated/control) against mice bearing P388 leukemia implanted ip on day 0, after treatment with three po doses 0.1 mg/kg on days1,5,9 when the tumor had become systemic; assay type: functional
Summary of the method: (§5)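 Mice tumour-implanted on day 0 as in the P388 ip screen. Dosing was iv for P388 (day 1), po for P388 (days 1, 5, 9), and ip for L1210 (day 1) and for B16 melanoma (days 1, 5, 9). Efficacy is T/C % of mean survival time of treated over control mice, at the optimum dose.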

[9] = system: Mus musculus; assay: Antitumor activity (treated/control) against mice bearing L1210 leukemia implanted ip on day 0, after treatment with single ip dose 0.025 mg/kg on day 1.; assay type: functional; conditions: route intraperitoneal; summary of the method: as §5
[10] = system: Calf thymus DNA; assay: as §4; assay type: functional; conditions: Bos taurus; summary of the method: as §3
[11] = system: Mus musculus; assay: Antitumor activity (treated/control) against mice bearing B16 melanoma implanted ip on day 0, after treatment with 3 ip doses 0.0063 mg/kg on day 1,5,9 when tumor had become systemic.; assay type: functional; conditions: route intraperitoneal; summary of the method: as §5
[12] = system: Mus musculus; assay: Antitumor activity (treated/control) against mice bearing P388 leukemia implanted ip on day 0, after treatment with single iv dose 0.05 mg/kg on day 1.; assay type: functional; summary of the method: as §5
[13] = system: Mus musculus; assay: Antitumor activity against mice baering P388 leukemia (10e6 cells) implanted ip on day 0, after treatment with single ip dose 0.05 mg/kg on day 1.; assay type: functional; conditions: route intraperitoneal; summary of the method: as §2
[14] = system: Mus musculus; assay: Antitumor activity against mice baering P388 leukemia (10e6 cells) implanted ip on day 0, after treatment with single ip dose 4.0 mg/kg on day 1.; assay type: functional; conditions: route intraperitoneal; summary of the method: as §2
[15] = system: Mus musculus; assay: Antitumor activity against mice baering P388 leukemia (10e6 cells) implanted ip on day 0, after treatment with three ip doses (8 mg/kg) on day 5,9,13 when tumor became systemic.; assay type: functional
[16] = system: Mus musculus; assay: Antitumor activity against mice baering P388 leukemia (10e6 cells) implanted ip on day 0, after treatment with three ip doses (0.2 mg/kg) on day 5,9,13 when tumor became systemic.; assay type: functional; summary of the method: as §2
[17] = system: Mus musculus; assay: Antitumor activity against mice bearing B16 melanoma implanted ip on day 0, after treatment with three ip doses 10 mg/kg on day 1,5,9 when tumor had become systemic.; assay type: functional; conditions: route intraperitoneal
[18] = system: Mus musculus; assay: Antitumor activity against mice bearing L1210 leukemia implanted ip on day 0, after treatment with single ip dose 10 mg/kg on day 1.; assay type: functional; conditions: route intraperitoneal
[19] = system: Mus musculus; assay: Antitumor activity against mice bearing P388 leukemia implanted ip on day 0, after treatment with single iv dose 10 mg/kg on day 1.; assay type: functional
[20] = system: Mus musculus; assay: Antitumor activity against mice baering P388 leukemia (10e6 cells) implanted ip on day 0, after treatment with single ip dose 7.5 mg/kg on day 1.; assay type: functional; conditions: route intraperitoneal
[21] = system: Mus musculus; assay: Antitumor activity against mice bearing P388 leukemia implanted ip on day 0, after treatment with three po doses on day 1,5,9 when the tumor had become systemic; Inactive; assay type: functional, organism-based
[22] = system: Mus musculus; assay: Antitumor activity against mice baering P388 leukemia (10e6 cells) implanted ip on day 0, after treatment with single ip dose 0.4 mg/kg on day 1.; assay type: functional; conditions: route intraperitoneal
[23] = system: Mus musculus; assay: Antitumor activity against mice baering P388 leukemia (10e6 cells) implanted ip on day 0, after treatment with three ip doses (0.5 mg/kg) on day 5,9,13 when tumor became systemic.; assay type: functional

| SMILES | ED50 [1] [µM] | logD [3] | ED50 [4] [µM] | ΔTm [5] [°C] | further results |
| --- | --- | --- | --- | --- | --- |
| COc1cccc2c1C(=N)c1c(O)c3c(c(O)c1C2=O)C[C@@](O)(C(O)CO)CC3OC1CC(N2CCOCC2)C(O)C(C)O1.Cl (stereo not given in full) | > 100 | 1.43 | 24 | 1.6 | T/C [2]: >161% |
| COc1cccc2c1C(=O)c1c(O)c3c(c(O)c1C2=O)C[C@@](O)(C(C)=O)CC3OC1CC(N2CCOCC2)C(O)C(C)O1.Cl (stereo not given in full) | 0.76 | 2.31 | 0.1 | 6.6 | T/C [6]: 155% |
| COc1cccc2c1C(=N)c1c(O)c3c(c(O)c1C2=O)C[C@@](O)(C(O)CO)CC3OC1CC(N2CCOCC2C#N)C(O)C(C)O1 (stereo not given in full) | 0.58 | – | 0.075 | – | ΔTm [7]: 0.8 °C |
| COc1cccc2c1C(=O)c1c(O)c3c(c(O)c1C2=O)C[C@@](O)(C(=O)CO)CC3OC1CC(N2CCOCC2C#N)C(O)C(C)O1 (stereo not given in full) | 0.003 | – | 0.00053 | – | T/C [8]: >158%; T/C [9]: 164%; ΔTm [10]: 8.7 °C; T/C [11]: >148%; T/C [12]: 152% |
| COc1cccc2c1C(=O)c1c(O)c3c(c(O)c1C2=O)C[C@@](O)(C(=O)CO)CC3OC1CC(N2CCOCC2)C(O)C(C)O1.Cl (stereo not given in full) | 0.71 | 1.73 | 0.17 | 9.6 | T/C [13]: 182% |
| COc1cccc2c1C(=N)c1c(O)c3c(c(O)c1C2=O)C[C@@](O)(C(=O)CO)CC3OC1CC(N2CCOCC2)C(O)C(C)O1.Cl (stereo not given in full) | 2.6 | 1.8 | 1.3 | 4.3 | T/C [14]: >215% |
| COc1cccc2c1C(=O)c1c(O)c3c(c(O)c1C2=O)C[C@@](O)(C(C)O)CC3OC1CC(N2CCOCC2)C(O)C(C)O1 (stereo not given in full) | 2.2 | 2.03 | 0.53 | 4.1 | – |
| COc1cccc2c1C(=O)c1c(O)c3c(c(O)c1C2=O)C[C@@](O)(C(C)=O)CC3OC1CC(N2CCOCC2C#N)C(O)C(C)O1 (stereo not given in full) | 0.012 | – | 0.002 | 6.3 | T/C [6]: 175% |
| COc1cccc2c1C(=O)c1c(O)c3c(c(O)c1C2=O)C[C@@](O)(C(C)=O)C[C@@H]3O[C@H]1C[C@H](N)[C@H](O)[C@H](C)O1.Cl [DAUNORUBICIN HYDROCHLORIDE] | 0.66 | 0.66 | 0.33 | 10.5 | T/C [15]: 130% |
| COc1cccc2c1C(=O)c1c(O)c3c(c(O)c1C2=O)C[C@@](O)(C(O)CO)CC3OC1CC(N2CCOCC2C#N)C(O)C(C)O1 (stereo not given in full) | 0.021 | 1.56 | 0.003 | 4.5 | T/C [13]: 183%; T/C [16]: 150% |
| COc1cccc2c1C(=O)c1c(O)c3c(c(O)c1C2=O)C[C@@](O)(C(=O)CO)C[C@@H]3O[C@H]1C[C@H](N)[C@H](O)[C@H](C)O1.Cl [DOXORUBICIN HYDROCHLORIDE] | 1.6 | – | 0.58 | 12.8 | T/C [17]: 278%; T/C [18]: 185%; T/C [19]: 178%; T/C [15]: 160%; T/C [20]: 252%; T/C [21]: inactive |
| COc1cccc2c1C(=O)c1c(O)c3c(c(O)c1C2=O)C[C@@](O)(C(O)CO)CC3OC1CC(N2CCOCC2)C(O)C(C)O1.Cl (stereo not given in full) | 7.5 | – | 3.3 | 3.9 | T/C [22]: >145% |
| COc1cccc2c1C(=N)c1c(O)c3c(c(O)c1C2=O)C[C@@](O)(C(=O)CO)CC3OC1CC(N2CCOCC2C#N)C(O)C(C)O1 (stereo not given in full) | 0.031 | 1.97 | 0.0047 | – | ΔTm [7]: 3.2 °C; T/C [23]: 157% |
| COc1cccc2c1C(=O)c1c(O)c3c(c(O)c1C2=O)C[C@@](O)(C(C)O)CC3OC1CC(N2CCOCC2C#N)C(O)C(C)O1 (stereo not given in full) | 0.019 | – | 0.002 | 4.2 | – |

From ChEMBL document CHEMBL1122652, “Intensely potent morpholinyl anthracyclines” (J Med Chem, 1984)
